Experimental findings from ChEMBL document CHEMBL3243974, “Cyclic analogues of luteinizing hormone-releasing hormone with significant biological activities” (1978) are described below.

Structures are written as SMILES. Where only a bound is given, the exact number is not on record here.

Type in all cases: functional
Assay [1] is filed under the species Rattus norvegicus. Briefly: Stimulation of luteinizing hormone release in ovariectomized rat assessed as serum luteinizing hormone level at 1000 ng pretreated with estrogen and progesterone by radioimmunoassay relative to control. The gist of the method: (§1)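 Ovariectomized rats pretreated with estrogen and progesterone, then given peptide at two doses (250 and 1000 ng). Saline alone and synthetic LH-RH at 2.5 and 10 ng served as comparators. Serum LH was measured by radioimmunoassay and reported in ng/mL ± SE.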

Assay [2] is filed under the species Rattus norvegicus. Briefly: Stimulation of luteinizing hormone release in ovariectomized rat at 1000 ng pretreated with estrogen and progesterone by radioimmunoassay relative to LH-RH. The gist of the method:
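Ovariectomized rats primed with estrogen and progesterone received peptide at 250 and 1000 ng, with saline and synthetic LH-RH (2.5 and 10 ng) as references. Serum LH was measured by radioimmunoassay. Activity is expressed as % of synthetic LH-RH (taken as 100) with 95% confidence limits.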

For assay [3], the species on record is Rattus norvegicus. The experiment in a line: Stimulation of luteinizing hormone release in ovariectomized rat assessed as serum luteinizing hormone level at 250 ng pretreated with estrogen and progesterone by radioimmunoassay relative to control. A digest of the protocol: as §1

In the case of `CC(C)C[C@H](NC(=O)[C@@H](C)NC(=O)[C@H](Cc1ccc(O)cc1)NC(=O)[C@H](CO)NC(=O)[C@H](Cc1c[nH]c2ccccc12)NC(=O)[C@H](Cc1cnc[nH]1)NC(=O)CCN)C(=O)N[C@@H](CCCNC(=N)N)C(=O)N1CCC[C@H]1C(=O)NCC(=O)O`, the figures for the Activity in assay [1], in assay [2] and in assay [3] were 65.69 ng/mL, less than 0.01% and 80.74 ng/mL, respectively.
As to `CC(C)C[C@@H]1NC(=O)[C@@H](C)NC(=O)[C@H](Cc2ccc(O)cc2)NC(=O)[C@H](CO)NC(=O)[C@H](Cc2c[nH]c3ccccc23)NC(=O)[C@H](Cc2cnc[nH]2)NC(=O)CCNC(=O)CNC(=O)[C@@H]2CCCN2C(=O)[C@H](CCCNC(=N)N)NC1=O`, the Activity in assay [1] came out at 364.59 ng/mL; in assay [2] it was 1.2%; in assay [3], 206.67 ng/mL.
Take `CC(C)C[C@@H]1NC(=O)[C@@H](C)NC(=O)[C@H](Cc2ccc(O)cc2)NC(=O)[C@H](CO)NC(=O)[C@H](Cc2c[nH]c3ccccc23)NC(=O)[C@H](Cc2cnc[nH]2)NC(=O)CCCCCNC(=O)CNC(=O)[C@@H]2CCCN2C(=O)[C@H](CCCNC(=N)N)NC1=O`: the Activity in assay [1] is 315.81 ng/mL; in assay [2], 0.65%; in assay [3] it was 151.02 ng/mL.
